T1: MBP-scRev7 (Saccharomyces cerevisiae, UniProt P38927)
T1 sequence (P38927 1-245): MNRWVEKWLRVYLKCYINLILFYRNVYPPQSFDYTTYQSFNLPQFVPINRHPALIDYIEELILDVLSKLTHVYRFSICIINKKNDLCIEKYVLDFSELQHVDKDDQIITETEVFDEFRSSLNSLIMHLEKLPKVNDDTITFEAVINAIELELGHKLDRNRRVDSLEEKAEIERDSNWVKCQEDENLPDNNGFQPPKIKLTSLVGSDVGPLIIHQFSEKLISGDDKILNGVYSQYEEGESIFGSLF

T2: scRev7 fused to the maltose binding protein (MBP-scRev7) (S. cerevisiae, UniProt P38927 1-245)
T2 sequence: T1 sequence (P38927 1-245)

T3: scRev3-RBM12 (residues 510-629), co-expressed with scRev7 (S. cerevisiae, UniProt P14284 510-629)
T3 sequence: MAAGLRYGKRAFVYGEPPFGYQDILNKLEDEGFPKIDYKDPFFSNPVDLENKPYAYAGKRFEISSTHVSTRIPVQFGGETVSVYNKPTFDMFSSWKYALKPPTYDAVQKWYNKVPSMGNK

T4: truncated scRev3 fragment containing RBM2, but not RBM1 (residues 545-629) (S. cerevisiae, UniProt P14284 545-629)
T4 sequence: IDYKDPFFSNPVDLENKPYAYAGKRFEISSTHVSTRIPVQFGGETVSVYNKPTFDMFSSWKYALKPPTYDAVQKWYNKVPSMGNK

B1: scRev3-RBM1 peptide (residues 510-544) used for ITC (peptide)
peptide: MAAGLRYGKRAFVYGEPPFGYQDILNKLEDEGFPK
B2: scRev3-RBM2 peptide (residues 595-629) used for ITC (peptide)
peptide: KPTFDMFSSWKYALKPPTYDAVQKWYNKVPSMGNK
B3: scRev3-RBM2 (residues 595-629), co-expressed with scRev7 (domain or fragment)
chain: B2 peptide
B4: His-tagged scRev7 (S. cerevisiae Rev7) (natural protein)
chain: T1 sequence (P38927 1-245)
B5: scRev3-RBM12: scRev3-RBM12 (residues 510–629), longer scRev3 construct containing both RBMs (protein)
chain: T3 sequence

What was measured:
scRev7 [1] = assay: SEC oligomeric state and stoichiometry; design: species or system S. cerevisiae; settings: 20 mM Tris, 100 mM NaCl, 2 mM EDTA, 1 mM DTT, pH 8
Method in brief: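 scRev7 (MCS-1) co-expressed with scRev3 fragments or mutants (MCS-2) from pETDuet-1 in E. coli BL21(DE3); empty MCS-2 for apo-scRev7. Grown in 1L LB at 37 °C, induced with 1 mM IPTG at 20 °C overnight. Lysed by sonication in 20 mM sodium phosphate, 300 mM NaCl, 10 mM imidazole. Cobalt affinity, then Superdex 75 or 200 SEC with comparison of elution volumes.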

MBP-scRev7 = target: T1, MBP-scRev7; assay: ITC of scRev3 peptides titrated into MBP-scRev7; type: binding, S. cerevisiae; settings: 25 °C, 50 mM Tris, 100 mM NaCl, pH 8.4, 300 μM peptide titrated into 30 μM MBP-scRev7 in 2.5 μl increments, Fig. S5C
[2] = target: T2, scRev7 fused to the maltose binding …; assay: ITC
[3] = target: B4; assay: AUC
[4] = target: T3, scRev3-RBM12 (residues 510-629), …; assay: AUC
[5] = target: T4, truncated scRev3 fragment containing …; assay: SEC
scRev7 [6] = assay: Y2H of scRev7 and scRev3 fragments; type: binding, S. cerevisiae; settings: scRev7-AD with scRev3 fragment-BD; yeast PJ694-A, 5 to 7 days at 30 °C
Method in brief: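 GAL4 AD and BD fusions of scRev7 and scRev3 RBM1, RBM2 or RBM12 (WT or mutant), tested in both orientations. Cells were transformed with 2.0 ug of each vector and grown in -LW broth at 30 °C for 3 to 5 days. They were then pelleted, resuspended in sterile water to normalise OD, serially diluted, and plated on -LW and -AHLW. Controls were empty vectors (negative) and AD/BD-fused mouse Rev7 dimerization (positive).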

apo-scRev7: scRev7 overexpressed alone (MCS-2 of pETDuet-1 empty)
SEC elution volume comparison (scRev7 [1]): elute at similar volumes

scRev3-zipper: scRev3-zipper (residues 573–594), linker region preceding RBM2 (SSTHVSTRIPVQFGGETVSVYN)
binding (heat release) (MBP-scRev7): no heat release that would be consistent with binding

scRev7/scRev3-RBM1: scRev7 co-expressed with scRev3-RBM1
SEC elution volume comparison (scRev7 [1]): elute at similar volumes

scRev7/scRev3-RBM2: scRev7 co-expressed with scRev3-RBM2, 1:1 complex
SEC elution volume comparison (scRev7 [1]): elute at similar volumes

B1
stoichiometry N [2]: 1

B2
stoichiometry N [2]: 1

B3
stoichiometry N [3]: 1

B4
stoichiometry N [4]: 2 scRev7 per scRev3-RBM12
stoichiometry N [5]: 1

B5
growth on -AHLW plates (scRev7 [6]): yeast grew on plates lacking adenine, histidine, leucine, and tryptophan

— paper PMC9926120 (The Journal of Biological Chemistry, 2022)
